Screening data (PubChem)
The list is not random: actives were taken first. Their share in the collection is about 4%.
E-sel inducer: E-selectin induction on HUVECs | HUVEC E-selectin immunofluorescence imaging; normalized: neutral wells 0, TNF-alpha wells 100 | activation, % at 7.58 µM | 260,000 compounds, 0.37% hits;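 active means mean E-selectin-positive cell signal at least 10% of the positive control, reached in at least 60% of replicates, without over 20% cell loss; inconclusive means no rule given, readout overlaps actives, possibly toxicity-flagged; inactive means the rest, including those meeting only one limit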
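Test system – human umbilical vein endothelial cells (HUVEC), E-selectin induction · Input – 3,000 HUVEC seeded per well · Buffer or medium – EGM-2, gelatin · Compound dosing – single-point compound dose · Detection – immunofluorescence imaging · Measure – percent E-selectin-positive cells · Controls – TNF-alpha high, DMSO low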
FGF22 binding-1: binders of recombinant human FGF22 by thermal shift; 340,000 compounds, 1.5% hits; Q9HCT0; activity (Tm shift, normalised), % at 9.99 µM; AID 651658; SYPRO orange fluorescence; percent of sucrose octasulfate shift, DMSO zero;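 active means mean Tm shift, scaled 0 neutral to 100 positive control, at about 1.3% or above, every replicate too, limit read from the data; inconclusive means no clear call, values can overlap the other calls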
Target sequence (Q9HCT0 whole entry, looked up): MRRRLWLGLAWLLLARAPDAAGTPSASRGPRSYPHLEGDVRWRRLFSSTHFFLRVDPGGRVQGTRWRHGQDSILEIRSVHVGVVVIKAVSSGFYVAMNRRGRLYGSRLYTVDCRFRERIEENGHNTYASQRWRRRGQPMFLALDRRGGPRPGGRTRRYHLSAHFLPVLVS
C2C12 statin: suppressors of simvastatin-induced myotoxicity in C2C12 myotubes; ATP luminescence, 48 h; scaled: DMSO 0, geranylgeraniol control 100; rescue of ATP level, % at 7.49 µM; 330,000 compounds, 0.78% hits;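 active means mean ATP rescue above about 67%, or every replicate alone reaching that limit, limit read from the data, passing the limit was not always enough; inconclusive means no clear call, values can overlap the other calls; inactive means mean under the limit and some replicate under it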;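 further: myotubes were challenged with 10 µM simvastatin during compound exposure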
FN deposition inh: fibronectin deposition inhibition; AH1F fibroblasts, Alexa488-fibronectin deposition fluorescence, overnight; inhibition, % at 12.6 µM; 350,000 compounds, 0.086% hits; AID 743247;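 active means mean inhibition across replicates of 30% or more, regardless of how many single replicates reach that level; inconclusive means mean under 30% yet at least half of replicates reach 30%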;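 further: positive control wells lacked labelled fibronectin entirely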
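material = AH1F fibroblast monolayer depositing Alexa488-labelled fibronectin into matrix | amount = 10000 AH1F cells/well | buffer or medium = DMEM plus 2% serum, read in PBS | incubation = 1 h cell adhesion before compound, then overnight fibronectin incubation | detection = fluorescence at 485 nm excitation, 525 nm emission | evaluation = percent inhibition as loss of matrix-bound fibronectin fluorescence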
Ecoli rRNA inh: inhibits bacterial ribosomal RNA function over humanized ribosomes; AID 720706; E. coli WT GFP vs humanized-ribosome RFP mutants, fluorescence, 24 h; stronger effect = lower value; DMSO median 0, no signal -100; 350,000 compounds, 1.6% hits; GFP signal change (wild-type ribosome), % (test concentration not listed);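 active means significant combined selectivity score with lowered wild-type GFP, culture density cut under 30%, mutant RFP and density less affected; inactive means any of these conditions unmet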
SIRT5 block: inhibitors of human sirtuin-5 desuccinylase; 330,000 compounds, 1.1% hits; inhibition, % at 15 µM; Purified SirT5, succinyl-peptide AMC, trypsin-coupled fluorescence; in the data active means inhibition above about 15%; inconclusive means no clear call, values can overlap the other calls
Target sequence (Q9NXA8 whole entry, looked up): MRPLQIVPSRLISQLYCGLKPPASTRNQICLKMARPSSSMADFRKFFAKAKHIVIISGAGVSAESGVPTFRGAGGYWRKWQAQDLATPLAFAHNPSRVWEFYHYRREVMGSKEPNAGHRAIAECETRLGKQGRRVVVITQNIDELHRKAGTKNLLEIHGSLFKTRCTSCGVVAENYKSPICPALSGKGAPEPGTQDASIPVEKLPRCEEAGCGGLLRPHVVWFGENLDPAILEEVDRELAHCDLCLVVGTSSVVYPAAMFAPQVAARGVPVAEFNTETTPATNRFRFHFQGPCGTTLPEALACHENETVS
FGF22 binding-2: binds human FGF22 shifting its melting temperature. shares compounds with FGF22 binding-1. AID 720646. thermal shift activity, °C (ΔTm) at 38 µM. 1,000 compounds, 2% hits. recombinant FGF22 thermal shift, SYPRO orange fluorescence;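 active means fitted rise in melting shift crosses a set limit at or below the top valid dose tested; inconclusive means flat fit at mid-level activity, or a poor quality fit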
FGF22 TSA: FGF22 (human) binding by thermal shift. shares compounds with FGF22 binding-1. 50 tested, under 10 active. Thermal shift assay, SYPRO orange, melting temperature shift. Tm shift (activity), % at 38 µM. AID 743017;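 active means compounds whose fitted dose curve of melting temperature shift rises past a set threshold within the tested doses; inconclusive means flat curve at moderate activity, or poor curve fit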
SYPRO no-protein: compound-only SYPRO artifact for FGF22 binders. compound-only SYPRO orange thermal shift counter-screen, no protein. shares compounds with FGF22 binding-1. AC50, µM (doses to about 38 µM). 1,000 compounds, 2% hits;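 active means rising signal whose fitted curve reaches the 0.54 level within the top valid dose, showing a melting point, actives reach about 13 µM in these data; inactive means the rest, including activity in the opposite direction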; further: value is where the raw curve crosses a fixed level and not half-maximal
* = called active by the depositor; i = inactive; ? = inconclusive; . = no result given; [ ] = another dose, or the depositor's remark.

SMILES | E-sel inducer | FGF22 binding-1 | C2C12 statin | FN deposition inh | Ecoli rRNA inh | SIRT5 block | FGF22 binding-2 | SYPRO no-protein | others
C[C@@H]1CCCCO[C@H](CN(C)Cc2ccc(C(F)(F)F)cc2)[C@H](C)CN([C@@H](C)CO)C(=O)c2cc(NC(=O)CCC(F)(F)F)ccc2O1 | ? | 0 | -17 | . | 3 | 5 | . | .
COc1ccc(Nc2nc3ccc(OC)cc3s2)cc1 | . | 1.5* | . | . | -26* | 16* | 0.047 | i | FGF22 TSA=0
CCCC#Cc1ccc2c(c1)O[C@@H](CN(C)C(=O)Nc1ccc(OC)cc1)[C@H](C)CN([C@@H](C)CO)S2(=O)=O | . | 0 | 27 | . | -28 | 10 | . | .
CC(C)(C)C1CCc2[nH]c3ccccc3c(=O)c2C1 (stereo not given) | . | . | -35 | . | . | . | . | .
COc1ccc(CNc2oc(-c3cccc4ccccc34)nc2C#N)cc1 | . | 0 | -12 | . | -14 | -5 | . | .
O=C(N/N=C/c1ccc(-c2cccc([N+](=O)[O-])c2)o1)c1ccc([N+](=O)[O-])cc1 | 0 | 1.6* | . | -7 | 11 | -4 | -0.096 | i
CSc1nc2nc(Cl)c(Cl)nc2[nH]1 | 0 | 1.4* | 0 | 1 | -8 | . | 0.039 | i
CCCCNC(=O)C1(C)CCCCN1C(=O)c1c(F)ccc(C)c1F (stereo not given) | 0 | 1.7* | 1 | 2 | 3 | 1 | 0.19 | i
O=S(=O)(Nc1ccc(O)c(Sc2nc3ccccc3s2)c1)c1ccc(F)cc1 | . | . | . | 1 | . | . | . | .
CC(C)N1CCC(N2CCN(Cc3cc(F)ccc3-n3cccn3)CC2CCO)CC1 (stereo not given) | . | 0 | . | 2 | 14 | -3 | . | .
O=C(C[C@H]1C[C@@H]2c3cc(NC(=O)Nc4ccccc4F)ccc3O[C@@H]2[C@H](CO)O1)NCc1ccc(Oc2ccccc2)cc1 | 1 | 0 | 11 | -21 | -4 | -1 | . | .
COc1cc(C)c(Cl)cc1S(=O)(=O)NCCCN1CCOCC1 | . | . | -23 | . | . | . | . | .
CCCC(=O)Nc1ccc(C(=O)Nc2ccc([N+](=O)[O-])cc2OC)cc1 | . | 1.4* | . | -4 | 12 | 6 | -0.17 | i
COc1ccc(CCNC(=O)CSCc2ccc(Cl)cc2)cc1OC | -2 | 0 | . | 7 | -22 | -2 | . | .
CC(=O)Nc1ccc(NC(=O)Nc2ccccc2)cc1 | ? | 1.8* | -12 | 0 | 7 | 9 | 0.19 | i | FGF22 TSA=0
CCOc1cc(/C=N/N=C2/NC(=O)C(CC(=O)O)S2)ccc1OCc1ccc(Cl)cc1 (stereo not given) | . | 0 | . | -1 | -4 | 6 | . | .
O=C(N[C@@H]1C=C[C@@H](CC(=O)N2CCCCC2)O[C@@H]1CO)c1cccc(F)c1 | 0 | 1.8* | -9 | . | 3 | 0 | -0.09[42 µM] | i
CC(C)C1C(=O)N(Cc2cn(Cc3ccco3)nn2)CCS(=O)(=O)N1Cc1ccc(-c2ccccc2)cc1 (stereo not given) | 0 | 0 | 11 | -3 | 11 | -2 | . | .
Cc1cccc(OC(C)C(=O)Nc2ccc3c(c2)OCCO3)c1 (stereo not given) | 0 | 2.1* | 11 | . | 7 | 1 | -0.029 | i
N#Cc1ccc(-c2ccc([C@H]3[C@@H](CO)N4C(=O)CN(C(=O)C5CCC5)C[C@@H]34)cc2)cc1 | 0 | . | . | -5 | -2 | 0 | . | .
Cc1ccc(S(=O)(=O)N(C)C[C@@H]2Oc3c(NS(=O)(=O)c4cn(C)cn4)cccc3C(=O)N([C@@H](C)CO)C[C@@H]2C)cc1 | 0 | . | -8 | . | 4 | . | . | .
CC(=O)Oc1ccc(C(=O)Nc2ccccc2C(=O)N2CCCCC2)cc1 | 0 | 1.8* | -5 | -8 | -2 | 1 | 0.15 | i
COCCN1CCN(Cc2nc(Cc3ccc(OC)c(OC)c3)no2)CC1 | 0 | 8.0* | 4 | 4 | 9 | -1 | 0.052 | i
CCCC#Cc1ccc2c(c1)O[C@H](CN(C)C(C)=O)[C@@H](C)CN([C@@H](C)CO)S2(=O)=O | 0 | 1.5* | 20 | -3 | 0 | 3 | 0.03 | i
Cn1ncc2c(Nc3ccc(O)cc3)nc(Cl)nc21 | 0 | 26* | -14 | -2 | -2 | 3 | -0.002 | i
SMILES | E-sel inducer | FGF22 binding-1 | C2C12 statin | FN deposition inh | Ecoli rRNA inh | SIRT5 block | FGF22 binding-2 | SYPRO no-protein | others
N#CC(C#N)=C1NC(N)=C(C#N)C(c2ccccc2)=C1C#N | 1 | 2.1* | . | -3 | 4 | 4 | 0.14 | i
COc1ccc2c3c([nH]c2c1)[C@@H](CO)N(Cc1nccs1)CC31CCN(Cc2nccs2)CC1 | 0 | 0 | . | . | 4 | . | . | .
O=C(N/N=C/c1c[nH]c2ccccc12)c1cccc(Cl)c1 | 1 | 2.8* | 1 | 4 | -2 | 2 | . | i | FGF22 TSA=0
COC(=O)C[C@H]1C=C[C@H](NS(=O)(=O)c2ccccc2F)[C@H](CO)O1 | 0 | 0 | 0 | 19 | 1 | -3 | . | .
Cc1ccc(S(=O)(=O)Nc2cccc(S(=O)(=O)Nc3ccccc3C(=O)O)c2)c(C)c1 | 0 | 1.4* | -4 | 12 | -8 | 1 | -0.06 | i
C[C@@H]1CN([C@H](C)CO)C(=O)c2cc(C3=CCCC3)cnc2O[C@@H]1CN(C)Cc1ccc(F)cc1 | 0 | 0 | 7 | -11 | 2 | 3 | . | .
Nc1nc(O)c(Sc2ccccc2[N+](=O)[O-])c(=O)[nH]1 | . | 1.9* | -5 | 3 | 4 | -6 | 0.026 | i
Cc1cccc(NC(=O)COc2coc(CN3CCc4ccccc4C3)cc2=O)c1 | . | 7.0* | -6 | 5 | 1 | 0 | -0.023 | i
O=C(N/N=C/c1c[nH]c2ccccc12)c1cccc(O)c1 | 0 | 2.1* | 20 | -3 | 3 | 1 | 0.52 | i | FGF22 TSA=1
